Experimental data from different studies.
Protocols differ between the studies behind these lines.
Target: cAMP-dependent protein kinase catalytic subunit alpha (PRKACA, Homo sapiens, UniProt P17612)

CN1CCN(C(=O)c2ccc(NC(=O)Nc3ccc(N(C)c4ccnc(Nc5ccc(CS(C)(=O)=O)cc5)n4)cc3)cc2)CC1 — remaining signal (cell-free assay; 1 µM): 100%
C=CC(=O)N1CCC([C@@H]2CCNc3c(C(N)=O)c(-c4ccc(Oc5ccccc5)cc4)nn32)CC1 — inhibition (enzyme activity; inhibitor; 1 µM): 9%
C#Cc1cnc(Nc2ccnc(CO)c2)nc1Nc1ccccc1S(C)(=O)=NC#N (centres unmarked) — remaining signal (cell-free assay; 1 µM): 100%
CCCCC(=O)Nc1ccc(-c2ccc3ncn(CCC)c(=O)c3c2)cn1 — remaining binding (binding; competition with immobilised ligand; 0.5 µM): 97%
COc1ccc2[nH]c3c4[nH]c5ccc(OC)cc5c4c4c(c3c2c1)C(=O)NC4=O — remaining signal (cell-free assay; 1 µM): 87%
COc1ccc2oc(-c3ccc4nc(N)oc4c3)c/c(=N\c3ccccc3NC(=O)CCN)c2c1 — remaining binding (binding; 1 µM): 111%
N#Cc1ccc(NC(=O)Nc2ccccc2)cc1 — remaining binding (cell-free assay; competition with immobilised ligand; 25 µM): 85%
CO[C@@H]1[C@H](N(C)C(=O)c2ccccc2)C[C@H]2O[C@]1(C)n1c3ccccc3c3c4c(c5c6ccccc6n2c5c31)C(=O)NC4 — inhibition (enzyme activity; inhibitor; 1 µM): 59%
